Results published in ChEMBL document CHEMBL1932987, “Straightforward palladium-mediated synthesis and biological evaluation of benzo[j]phenanthridine-7,12-diones as anti-tuberculosis agents” (Eur J Med Chem, 2012).
Values after ≈ are worked out from the molar mass of the structure shown. Active and inactive are the calls of the source. The rule behind the calls is not given here.

Assays:
[1] = tested on: Mycobacterium tuberculosis; experiment: Antimycobacterial activity against Mycobacterium tuberculosis H37Rv expressing pSMT1 after 1 to 7 days by BACTEC 460-TB assay; type: functional
In short: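 Radiometric BACTEC 460-TB culture of M.tb. H37Rv in 7H9-based medium. Pre-culture grown to GI 300, then inoculated into a fresh vial with serial compound dilutions made at 40x final concentration from 1 mM DMSO stocks. GI (14C-palmitate to 14CO2) read daily against untreated inocula diluted 100-fold at inoculation. MIC99 taken as 99% inhibition. Each measurement done at least twice.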

[2] = Cytotoxicity against human HepG2/C3A cells after 24 hrs by neutral red uptake assay; type: cell-based
In short: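 C3A hepatocytes in DMEM + 10% FCS, 40,000 per well, recovered at 37 °C, 5% CO2. Exposed 24 h to final 10, 3, 1, 0.3, 0.1 µM from 1 mM DMSO stocks. Neutral red added for 3 h, extracted with ethanol/acetic acid, OD read at 530 nm with 620 nm reference. IC50 = 50% neutral red uptake.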

[3] = Selectivity index, ratio of IC50 for human HepG2/C3A cells to MIC50 for Mycobacterium tuberculosis H37Rv; type: functional
In short: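 Selectivity index is the IC50 from the C3A neutral red uptake assay divided by the MIC50 against luminescent M.tb. H37Rv.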

[4] = tested on: Salmonella typhimurium; experiment: Genotoxicity in Salmonella Typhimurium expressing episomal lux operon assessed as concentration required to cause toxicity in presence of S9 fraction; type: organism-based; settings: salmonella enterica subsp. enterica serovar typhimurium
In short: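 VITOTOX with genetically engineered Salmonella typhimurium strains, with or without S9 from aroclor-treated rat liver. Genotoxicity reported by a luxCDABE reporter under the RecN promoter. Tested at 10, 1 and 0.1 µM; lowest concentration showing cytotoxicity recorded.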

[5] = tested on: Mycobacterium tuberculosis; experiment: Antimycobacterial activity against Mycobacterium tuberculosis H37Rv expressing pSMT1 after 1 to 7 days by luminescent assay; type: functional
In short: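 Luminescent M.tb. H37Rv carrying pSMT1 (luxAB, hsp60 promoter) in 7H9 + 10% FCS. Bacteria filtered, recovered 1 h at 37 °C, 5% CO2, added at 50,000 RLU/ml. Serial dilutions from 1 mM DMSO stocks, triplicate wells. Luminometry after 1, 3 and 7 days; MIC50 = 50% growth reduction.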

[6] = tested on: Mycobacterium tuberculosis; experiment: Antimycobacterial activity against Mycobacterium tuberculosis H37Rv infected in mouse J774 cells assessed as reduction of parasite growth at 1 uM after 7 days by luminescence assay; type: functional; set-up: scale not given: the % may be the effect or the level left
In short: (§1)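 Murine J774 macrophages, 100,000 per well, recovered overnight, then infected with luminescent M.tb. H37Rv (10^4 CFU, MOI 0.1) in DMEM with penicillin and Fungizone. Cells treated with compound at final 10, 3, 1, 0.3, 0.1 µM. Monolayers lysed after 1, 3 or 7 days; intracellular bacteria read by luminometry of lysate. Triplicate cultures, mean RLU.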

[7] = Cytotoxicity against mouse J774 cells assessed as viability at 1 uM after 7 days by neutral red uptake assay; type: cell-based; settings: read-out: Activity
In short: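 Uninfected J774 macrophages exposed to compound in parallel with the infection assay; viability read by neutral red uptake over the same exposure period.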

[8] = tested on: Mycobacterium tuberculosis; experiment: Antimycobacterial activity against Mycobacterium tuberculosis H37Rv infected in mouse J774 cells assessed as reduction of parasite growth at 0.3 uM after 7 days by luminescence assay; type: functional, organism-based; in short: as §1
[9] = Induction of DNA fragmentation in human HepG2/C3A cells at 3 uM after 24 hrs by alkaline comet assay (reference value: 3.69%); type: toxicity, cell-based
In short: (§2)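 Alkaline comet assay on C3A cells, 100,000 per well, pre-incubated 24 h with compound at 3, 1, 0.3 or 0.1 µM. Cells embedded in agarose on slides, lysed 1 h, electrophoresed 20 min at 300 mA, neutralized, stained with gel red. % tail DNA measured by fluorescence microscopy; compared with negative control by Mann-Whitney U test.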

[10] = tested on: Mycobacterium tuberculosis; experiment: Antimycobacterial activity against Mycobacterium tuberculosis H37Rv infected in mouse J774 cells assessed as reduction of parasite growth at 1 uM after 1 day by luminescence assay; type: functional; set-up: scale not given: the % may be the effect or the level left; in short: as §1
[11] = tested on: Mycobacterium tuberculosis; experiment: Antimycobacterial activity against Mycobacterium tuberculosis H37Rv infected in mouse J774 cells assessed as reduction of parasite growth at 1 uM after 3 days by luminescence assay; type: functional; set-up: scale not given: the % may be the effect or the level left; in short: as §1
[12] = Induction of DNA fragmentation in human HepG2/C3A cells at 0.1 uM after 24 hrs by alkaline comet assay (reference value: 3.69%); type: toxicity, cell-based; in short: as §2
[13] = Induction of DNA fragmentation in human HepG2/C3A cells at 0.3 uM after 24 hrs by alkaline comet assay (reference value: 3.69%); type: toxicity, cell-based; in short: as §2
[14] = Induction of DNA fragmentation in human HepG2/C3A cells at 1 uM after 24 hrs by alkaline comet assay (reference value: 3.69%); type: toxicity, cell-based; in short: as §2

Row | Compound | MIC99 [1] [µM] | IC50 [2] [nM] | Selectivity Index [3] | Activity [4] [µM] | MIC50 [5] [µM] | Activity [6] [%] | viability at 168 h, 1 µM [7] [%] | Activity [8] | Activity [9] [%] | Activity [10] [%] | Activity [11] [%] | Activity [12] [%] | Activity [13] [%] | Activity [14] [%]
1 | O=C1c2ccccc2C(=O)c2c1cnc1ccc(Cl)cc21 | 1.35 (≈ 0.397 µg/mL) | 1560 | 1.5 | 1 | 1.03 (≈ 0.303 µg/mL) |  |  |  |  |  |  |  |  | 
2 | NNC(=O)c1ccncc1 [ISONIAZID] |  |  |  |  | 0.54 (≈ 0.0741 µg/mL) |  |  |  |  |  |  |  |  | 
3 | Cc1ccc2c3c(cnc2c1)C(=O)c1ccccc1C3=O | 0.64 (≈ 0.175 µg/mL) | 3210 | 15.29 | 10 | 0.21 (≈ 0.0574 µg/mL) | 83.5 | 92.9 | inactive | 3.31 | 47.6 | 74.2 | 3.47 | 2.52 | 2.15
4 | Cc1cccc2c3c(cnc12)C(=O)c1ccccc1C3=O | 4.3 (≈ 1.18 µg/mL) | 3960 | 1.08 | 10 | 3.68 (≈ 1.01 µg/mL) |  |  |  |  |  |  |  |  | 
5 | O=C1c2ccccc2C(=O)c2c1cnc1ccc(F)cc21 | 1.38 (≈ 0.383 µg/mL) | 1090 | 1.46 | 1 | 0.74 (≈ 0.205 µg/mL) |  |  |  |  |  |  |  |  | 
6 | COc1ccc2ncc3c(c2c1)C(=O)c1ccccc1C3=O |  | 950 | 2.22 | 10 | 0.43 (≈ 0.124 µg/mL) |  |  |  |  |  |  |  |  | 
7 | COc1cccc2c3c(cnc12)C(=O)c1ccccc1C3=O | 2.74 (≈ 0.793 µg/mL) | 2400 | 1.45 | 10 | 1.66 (≈ 0.48 µg/mL) |  |  |  |  |  |  |  |  | 
8 | O=C1c2ccccc2C(=O)c2c1cnc1ccccc21 | 1.9 (≈ 0.493 µg/mL) | 1510 | 1.26 | 1 | 1.2 (≈ 0.311 µg/mL) |  |  |  |  |  |  |  |  | 
9 | Cc1ccc2ncc3c(c2c1)C(=O)c1ccccc1C3=O | 1.53 (≈ 0.418 µg/mL) | 1480 | 1.69 | 10 | 0.88 (≈ 0.24 µg/mL) |  |  |  |  |  |  |  |  | 
